The source of these data is ChEMBL document CHEMBL4433203, “Design, synthesis, and evaluation of isoflavone analogs as multifunctional agents for the treatment of Alzheimer's disease” (Eur J Med Chem, 2019).

Each structure is given as a SMILES string. The source made the active and inactive calls. The calls are words filed in the database; no cut-off is given here.

The nature of data set [1]: Log BB, ratio of Cmax in brain to blood in ICR mouse at 30 mg/kg, po measured upto 48 hrs by LCMS/MS method. The format is ADME, organism-based. The conditions noted are these: read-out: logBB (converted).
Data set [2] relates to Mus musculus. Put plainly: Antialzheimer activity in ICR mouse model of scopolamine-induced cognitive deficit assessed as scopolamine-induced latency time at 10 to 30 mg/kg, po treated for 1 hr followed by scopolamine challenge for 30 mins by step-down passive avoidance test (reference value: 5 secs). The format is functional. Put shortly: (§1)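 ICR mice, six weeks old, 18-22 g, either sex, n = 15/group. […] Step-down test used foot shock of 20 V, 0.5 mA, 2 s, with a training trial and a test 24 h later. Read-outs were latency to first step-down and number of shocks in 5 min. Mean ± SEM.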

A short description of data set [3]: Acute toxicity ICR mouse assessed as effect on drinking behavior at 0 to 1000 mg/kg, po measured up to 14 days. The format is organism-based. The settings on record: in vivo, 336 h. Put shortly: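 Male ICR mice (22 days, 20–22 g), n = 5 per group, chow and water ad libitum, 12 h light/dark cycle. Single oral dose of 0, 100, 200, 500 or 1000 mg/kg in 0.5% CMC-Na. Observed continuously for the first 4 h, intermittently over the next 24 h, then occasionally to 14 days. Euthanized on day 14.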

The nature of data set [4]: AUC (0 to infinity) in ICR mouse at 30 mg/kg, po measured upto 48 hrs by LCMS/MS method. Type of data set: ADME, organism-based. Also noted: dose 30 mg/kg, time infinity, route oral. The settings on record: in vivo.
Data set [5] can be described thus: Plasma concentration in ICR mouse at 30 mg/kg, po measured after 40 mins by LCMS/MS method. The format is ADME, organism-based. Put shortly: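 ICR mice got a single oral dose of 30 mg/kg. At 40 min they were sacrificed and plasma and brain collected. Compound in both was quantified by LC-MS/MS. Log BB is the log of the brain-to-blood concentration ratio. Methods state n = 5, table footnote n = 6. Mean ± SEM.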

For data set [6], the system named is Mus musculus. Nature of the data set: Antialzheimer activity in ICR mouse model of scopolamine-induced cognitive deficit assessed as reduction scopolamine-induced error times at 10 to 30 mg/kg, po treated for 1 hr followed by scopolamine challenge for 30 mins by step-down passive avoidance test. Type of data set: functional, organism-based. The essentials: as §1

Data set [7] concerns Mus musculus. Nature of the data set: Effect on error times in ICR mouse model of scopolamine-induced cognitive deficit during training stage at 10 to 30 mg/kg, po treated for 1 hr followed by scopolamine challenge for 30 mins by step-down passive avoidance test. Type of data set: ADME, organism-based. The conditions noted are these: in vivo. The essentials: as §1
The nature of data set [8]: Antioxidant activity assessed as AAPH radical scavenging activity preincubated for 15 mins with fluorescein before AAPH addition and recorded every 2 mins for 160 mins by ORAC-FL assay. Type of data set: functional. The essentials: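 ORAC-FL assay in 75 mM PBS, pH 7.4. Compound was preincubated with fluorescein (20 nM final) for 15 min at 37 °C, then AAPH (18 mM final) was added. Fluorescence (ex 460/em 520 nm) was read every 2 min for 160 min. Net area under the decay curve, blank-normalized, is expressed as µM Trolox equivalents per µM compound. Duplicates, ≥3 independent assays.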

A short description of data set [9]: Tmax in ICR mouse at 30 mg/kg, po measured upto 48 hrs by LCMS/MS method. Type of data set: ADME, organism-based. The conditions noted are these: in vivo.
The nature of data set [10]: Cmax in ICR mouse at 30 mg/kg, po measured upto 48 hrs by LCMS/MS method. Also noted: dose 30 mg/kg, route oral. The format is ADME, organism-based. The conditions noted are these: in vivo.
Data set [11] deals with BV-2. Put plainly: Cytotoxicity activity in mouse BV2 cells assessed as reduction in cell viability up to 100 uM measured after 72 hrs incubation by MTT assay. Type of data set: cell-based. The settings on record: bv-2, 72 h.
For data set [12], the system named is BV-2. Nature of the data set: Antiinflammatory activity in mouse BV2 cells assessed as reduction in LPS-induced TNF-alpha production at 10 uM pretreated for 1 hr followed by LPS challenge and measured after 24 hrs by ELISA assay. Type of data set: functional, cell-based.
A short description of data set [13]: Half life in ICR mouse at 30 mg/kg, po measured upto 48 hrs by LCMS/MS method. Type of data set: ADME, organism-based. The settings on record: in vivo.

For the compound `CCN(C)CCCCOc1ccc2c(=O)c(-c3ccc(OCCN4CCCCC4)cc3)coc2c1`, in data set [1], the Kp at 48 h was 17.4. In addition, the Time in data set [2] came to 53 s. In addition, the Activity entry in [3] was “Non-Toxic”; in [6], “Dose-dependent effect”; in data set [7], “Non-Toxic”; in data set [8], 0.01 equiv/µM; in [11], “Non-Toxic”. The AUC(0-inf) in data set [4] worked out at 352 ng·h/mL. The same compound yielded a concentration at 40 min in [5] of 47.2 ng/mL. The Tmax in [9] was found to be 0.65 h. For the same compound, the peak level in data set [10] (Cmax) was 52 ng/mL. For the same compound, the result in data set [12] was Active. In addition, in data set [13], the half-life was 13.9 h.
